Source: publication PMC9675722 (Cell chemical biology, 2022)
Like-named read-outs stand apart in the source and are kept apart here.

What was measured:
ERK5 [1] = target: T1, ERK5 (Homo sapiens, UniProt Q13164); test: KdELECT biochemical binding assay; conditions: for binding affinity for ERK5 (in words): Table S1
In short: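 Binding constants to ERK5 were determined in an outsourced KdELECT kinase binding assay from an 11-point dose–response curve.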

MOLT4 cells [2] = test: global quantitative TMT MS proteomics in MOLT4 cells; type: cell-based, Human; conditions: 5 hours
In short: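 MOLT4 cells were treated for 5 h with test compound (250 nM, or 100 nM for one degrader) or DMSO (biological triplicate), then harvested by centrifugation. TMT-labelled tryptic peptides were analysed by LC-MS3 on an Orbitrap Fusion Lumos using a 190 min 6–27% acetonitrile gradient. Spectra were searched against Swissprot human. Proteins with ≥2 unique peptides were kept, and abundance relative to DMSO was computed by limma.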

BRD4 = BRD4 (Homo sapiens, UniProt O60885); test: BRD4 immunoblot in MOLT4 cells; type: cell-based; conditions: 5 hours
In short: (§1)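 MOLT4 cells (RPMI, 10% heat-inactivated FBS, pen-strep, 37 °C, 5% CO2) were exposed to test compound at a range of concentrations for 5 h. Lysis was in M-PER with protease and phosphatase inhibitors, and lysates were BCA-normalised. Samples were run on 4–12% Bis-Tris gels and blotted to nitrocellulose. ERK5, BRD4, AURKA and actin antibodies were applied overnight at 4 °C. Detection was by IRDye secondaries. Blots are representative of 2–3 biological replicates.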

MOLT4 cells [3] = test: CellTiter-Glo proliferation assay, MOLT4; type: cell-based, Human; conditions: for EC50: read-out: anti-proliferative EC50
AURKA = target: T2, AURKA (Homo sapiens, UniProt O14965); test: AURKA immunoblot in MOLT4 cells; type: cell-based; conditions: 5 hours
T2 sequence (O14965 1-403): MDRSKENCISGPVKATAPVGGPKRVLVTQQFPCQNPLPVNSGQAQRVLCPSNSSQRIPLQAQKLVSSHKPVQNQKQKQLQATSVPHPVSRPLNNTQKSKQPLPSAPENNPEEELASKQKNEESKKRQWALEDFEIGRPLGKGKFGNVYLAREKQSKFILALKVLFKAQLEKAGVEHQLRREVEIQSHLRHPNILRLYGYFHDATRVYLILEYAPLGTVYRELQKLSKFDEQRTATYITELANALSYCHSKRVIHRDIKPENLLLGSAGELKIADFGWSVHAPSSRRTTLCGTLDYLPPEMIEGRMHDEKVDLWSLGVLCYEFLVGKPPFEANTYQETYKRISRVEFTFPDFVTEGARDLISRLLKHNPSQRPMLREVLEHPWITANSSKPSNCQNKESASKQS
In short: as §1

ERK5 [4] = target: T1, ERK5; test: ERK5 degradation in MOLT4 cells; type: cell-based; conditions: for DC50: read-out: DC50 of ERK5 degradation, 5-hour treatment
SNU-449 cells = test: CellTiter-Glo proliferation assay, SNU-449; type: cell-based, Human; conditions: for EC50: Homo sapiens, SNU-449, 72 h, read-out: anti-proliferative EC50
BT-474 cells = test: CellTiter-Glo proliferation assay, BT-474; type: cell-based, Human; conditions: for EC50: Homo sapiens, BT-474, 72 h, read-out: anti-proliferative EC50
[5] = system: IL-6 stimulated MM.1S cells; test: IL-6-induced MM.1S proliferation; type: cell-based, Human; conditions: 500 nM and 1 μM, 5 nM IL-6, 3d
In short: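 MM.1S cells at 10,000 cells/well were pre-treated for 5 h with test compound at 500 nM or 1 μM. Recombinant human IL-6 (5 nM) was then added. After 72 h, proliferation was read by CellTiter-Glo. Data are mean with standard deviation of three biological replicates.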

[6] = system: BRD4 and other members of the BET family proteins; conditions: ref Wang et al., 2018; cited from earlier work
IL-8 secretion = test: IL-8 ELISA, LPS-stimulated HUVECs; type: cell-based, Human; conditions: LPS 10 μg/mL 6 hours
In short: (§2)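 HUVECs were seeded at 30,000–60,000 cells/well and pre-treated with test compound for 5 or 24 h. They were then stimulated with E. coli O111:B4 LPS at 10 μg/mL for 6 h. Secreted IL-6 or IL-8 in the supernatant was quantified by sandwich ELISA kits per the manufacturer. Statistics used two-way ANOVA with Bonferroni correction.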

IL-6 secretion = test: IL-6 ELISA, LPS-stimulated HUVECs; type: cell-based, Human; conditions: LPS 10 μg/mL 6 hours
In short: as §2

ERK5 [7] = target: T1, ERK5; test: ERK5 degradation in HUVECs; type: cell-based
In short: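 HUVECs (pooled primary, in vascular cell basal medium with VEGF growth kit and pen-strep, 37 °C, 5% CO2) were treated with test compound for 5 or 24 h. Lysates were BCA-normalised and separated on 4–12% Bis-Tris gels, then transferred to nitrocellulose. ERK5 and actin were probed overnight at 4 °C with IRDye secondary detection. Blots are representative of 2 biological replicates.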

panel of 468 kinases = test: scanMAX KINOMEscan selectivity panel; type: binding; conditions: 1 μM
panel of 750 cell lines = test: PRISM platform anti-proliferative screen; type: cell-based; conditions: read-out: IC50 values in PRISM screen
MM.1S cells = test: CellTiter-Glo proliferation assay, MM.1S basal; type: cell-based; conditions: Homo sapiens, MM1.S, 72 h, read-out: anti-proliferative EC50
In short: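 MM.1S cells, unstimulated, were grown in RPMI with 10% heat-inactivated FBS. They were plated at 500–1000 cells/well and exposed to test compound across a concentration series for 72 h. Viability was read by CellTiter-Glo luminescence. EC50 came from nonlinear regression curve fitting.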

ERK5 [8] = conditions: read-out: reported IC50 for ERK5; ref Wang et al., 2018; cited from earlier work

T1 sequence (Q13164 whole entry): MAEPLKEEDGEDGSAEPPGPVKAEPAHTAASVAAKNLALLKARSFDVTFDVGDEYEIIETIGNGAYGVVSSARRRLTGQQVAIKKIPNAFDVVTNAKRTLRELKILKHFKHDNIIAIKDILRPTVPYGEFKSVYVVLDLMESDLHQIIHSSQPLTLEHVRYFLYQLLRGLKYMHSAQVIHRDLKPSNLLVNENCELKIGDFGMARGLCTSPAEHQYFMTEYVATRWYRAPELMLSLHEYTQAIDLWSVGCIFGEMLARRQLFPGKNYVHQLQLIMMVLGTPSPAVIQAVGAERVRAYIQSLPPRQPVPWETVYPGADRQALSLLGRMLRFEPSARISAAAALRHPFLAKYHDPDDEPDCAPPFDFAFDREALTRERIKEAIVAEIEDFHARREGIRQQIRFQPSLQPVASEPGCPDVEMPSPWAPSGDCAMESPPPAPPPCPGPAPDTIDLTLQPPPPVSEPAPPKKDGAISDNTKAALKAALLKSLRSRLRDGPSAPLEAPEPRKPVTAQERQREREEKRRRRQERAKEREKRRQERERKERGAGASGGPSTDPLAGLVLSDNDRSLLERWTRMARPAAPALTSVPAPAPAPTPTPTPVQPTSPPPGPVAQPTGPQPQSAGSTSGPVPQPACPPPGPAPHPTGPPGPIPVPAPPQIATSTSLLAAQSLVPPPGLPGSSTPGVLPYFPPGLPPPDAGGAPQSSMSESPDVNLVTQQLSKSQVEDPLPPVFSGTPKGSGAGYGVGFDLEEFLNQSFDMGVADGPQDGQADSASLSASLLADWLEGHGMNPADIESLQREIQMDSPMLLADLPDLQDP

BRD4 protein levels (BRD4)	AURKA protein levels (AURKA)	Structure (SMILES)	EC50 (MOLT4 cells [3]; Homo sapiens, MOLT-4, 72 h)	EC50 (SNU-449 cells)	EC50 (BT-474 cells)	effect on IL-6-induced proliferation [5]	IL-8 secretion upon LPS stimulation (IL-8 secretion; 5-hour pre-treatment)	IL-8 secretion upon LPS stimulation (IL-8 secretion; 24-hour pre-treatment)	IL-6 secretion upon LPS stimulation (IL-6 secretion; 5-hour pre-treatment)	IL-6 secretion upon LPS stimulation (IL-6 secretion; 24-hour pre-treatment)	further results
no effect	validated through immunoblot analysis	CCC(C)N1c2ccccc2C(=O)N(C)c2cnc(Nc3ccc(C(=O)N4CCN(CCCCCC(=O)N[C@H](C(=O)N5C[C@H](O)C[C@H]5C(=O)N[C@@H](C)c5ccc(-c6scnc6C)cc5)C(C)(C)C)CC4)cc3)nc21 (stereo partly drawn) [INY-05-128, (2S,4R)-1-((2S)-2-(6-(4-(4-((11-(sec-butyl)-5-methyl-6-oxo-6,11-dihydro-5H-benzo[e]pyrimido[5,4-b][1,4]diazepin-2-yl)amino)benzoyl)piperazin-1-yl)hexanamido)-3,3-dimethylbutanoyl)-4-hydroxy-N-((S)-1-(4-(4-methylthiazol-5-yl)phenyl)ethyl)pyrrolidine-2-carboxamide]	1.1 µM								binding affinity for ERK5 (in words) (ERK5 [1]): high binding affinities; AURKA protein abundance, proteomics (MOLT4 cells [2]; MOLT4, 250 nM): induced downregulation; ERK5 (MAPK7) protein abundance, proteomics (MOLT4 cells [2]; MOLT4, 250 nM): potent downregulation; DC50 (ERK5 [4]): 0.281 µM
		CCOc1cc(C(=O)N2CCC(N3CCN(C)CC3)CC2)ccc1Nc1ncc2c(n1)N(S(C)(=O)=O)c1ccccc1C(=O)N2C [AX15836, reference compound]	> 10 µM	> 20 µM	> 20 µM	no effect					
potent BRD4 degradation	validated through immunoblot analysis	Cc1ncsc1-c1ccc([C@H](C)NC(=O)[C@@H]2C[C@@H](O)CN2C(=O)[C@@H](NC(=O)CCCCCN2CCN(C(=O)c3ccc(Nc4ncc5c(n4)N(C4CCCC4)c4ccccc4C(=O)N5C)cc3)CC2)C(C)(C)C)cc1 [INY-05-091, (2S,4R)-1-((S)-2-(6-(4-(4-((11-cyclopentyl-5-methyl-6-oxo-6,11-dihydro-5H-benzo[e]pyrimido[5,4-b][1,4]diazepin-2-yl)amino)benzoyl)piperazin-1-yl)hexanamido)-3,3-dimethylbutanoyl)-4-hydroxy-N-((S)-1-(4-(4-methylthiazol-5-yl)phenyl)ethyl)pyrrolidine-2-carboxamide]									binding affinity for ERK5 (in words) (ERK5 [1]): high binding affinities; AURKA protein abundance, proteomics (MOLT4 cells [2]; MOLT4, 250 nM): induced downregulation; BRD3 and BRD4 protein abundance, proteomics (MOLT4 cells [2]; MOLT4, 250 nM): additional downregulated targets; ERK5 (MAPK7) protein abundance, proteomics (MOLT4 cells [2]; MOLT4, 250 nM): potent downregulation; anti-proliferative activity (in words) (MOLT4 cells [3]; MOLT4, 3 days): potent anti-proliferative activities; DC50 (ERK5 [4]): 0.167 µM
		CCOc1cc(C(=O)N2CCC(N3CCN(C)CC3)CC2)ccc1Nc1ncc2c(n1)N(C1CCCC1)c1ccccc1C(=O)N2C [XMD17-109]					reduced	significantly reduced	reduced	significantly reduced	binding to off-target BET family proteins [6]: binds to and inhibits BRD4 and other members of the BET family proteins; anti-proliferative activity (in words) (MOLT4 cells [3]; MOLT4, 3 days): potent anti-proliferative activities; anti-proliferative effect (in words) (SNU-449 cells; SNU-449, 3d treatment): the only compound to display anti-proliferative effects; anti-proliferative effect (in words) (BT-474 cells; BT-474, 3d treatment): the only compound to display anti-proliferative effects
did not destabilize	did not destabilize	Cc1ncsc1-c1ccc([C@H](C)NC(=O)[C@@H]2C[C@@H](O)CN2C(=O)[C@@H](NC(=O)CCCCCN2CCN(c3ccc4c(C5CCN(C(=O)c6ccc(OC(F)(F)F)cc6N)CC5)ncnc4c3)CC2)C(C)(C)C)cc1 [INY-06-061, (2S,4R)-1-((S)-2-(6-(4-(4-(1-(2-amino-4-(trifluoromethoxy)benzoyl)piperidin-4-yl)quinazolin-7-yl)piperazin-1-yl)hexanamido)-3,3-dimethylbutanoyl)-4-hydroxy-N-((S)-1-(4-(4-methylthiazol-5-yl)phenyl)ethyl)pyrrolidine-2-carboxamide]		> 20 µM	> 20 µM	no effect	did not significantly suppress	no effect	did not significantly suppress	no effect	ERK5 protein level (ERK5 [7]; 1 μM, 5-hour treatment): potent downregulation of ERK5; ERK5 degradation (ERK5 [7]; 24 hours): maintained for 24 hours; Kd (ERK5 [1]): 0.012 µM; potential off-target kinases (panel of 468 kinases): weak inhibition of potential off-targets (AXL, CDK19, SgK110, CDKL2, and AURKC); biochemical selectivity profile across the kinome (panel of 468 kinases; 468 kinases): high selectivity for ERK5; proteins significantly downregulated, proteomics (MOLT4 cells [2]; MOLT4, 100 nM, ~7,700 proteins quantified): ERK5 (MAPK7) was the only protein whose abundance was significantly downregulated; IC50 (panel of 750 cell lines): > 1 µM; EC50 (MM.1S cells): 6 µM; ERK5 degradation at high concentration (hook effect) (ERK5 [4]; 5 hours, 5 μM or greater): diminished ERK5 degradation
		CN1CCN(c2cnc3c(C4CCN(C(=O)c5ccc(OC(F)(F)F)cc5N)CC4)ncnc3c2)CC1 [BAY-885]	> 10 µM	> 20 µM	> 20 µM	no effect	no effect	no effect	no effect	no effect	Kd (ERK5 [1]): 0.001 µM
		CCC(C)N1c2ccccc2C(=O)N(C)c2cnc(Nc3ccc(C(=O)N4CCC(N5CCN(C)CC5)CC4)cc3OC)nc21 (stereo not drawn) [JWG-071]									binding to off-target BET family proteins [6]: significantly reduced affinity; IC50 (ERK5 [8]): 0.088 µM; EC50 (MOLT4 cells [3]; MOLT4, 3 days): 2.4 µM
